Compounds with a hit are over-represented: about 1.6% of the library has one in this group of screens.
HKDC1 inhibitor – blocks human hexokinase HKDC1 activity; inhibition, % at 20 µM; Q2TB90; recombinant HKDC1, G6PDH/diaphorase resazurin coupled fluorescence; AID 493160; actives 0.16% (n = 340,000);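 active = inhibition above about 35% when tested at 20 µM, limit read from the data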
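Material: recombinant HKDC1 hexokinase; Amount: HKDC1 at 5 µg/mL; Medium: Tris pH 8.0 buffer with MgCl2, Tween-20, BSA, BME; Schedule: 90 min reaction incubation at room temperature, dark; Technique: coupled resazurin fluorescence, excitation 525 nm, emission 613 nm.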
ATG4B inhibitor – ATG4B (human) cysteine protease inhibition. ATG4B cleavage of LC3-PLA2, NBD-HPC fluorescence, 1 h. inhibition, % at 8.33 µM. actives 0.51% (n = 340,000). AID 504462; in the data active = inhibition above about 40%
PKA-R1A activ – activates the PKA-R1A holoenzyme complex. PKA-R1A dissociation, Cy5-IP20 fluorescence polarization; scaled: DMSO 0%, 113 µM cGMP 100%. AID 504707. activation, % at 11.4 µM. P00514+P68181. actives 0.083% (n = 340,000);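 active = percent activation above the mean of all tested compounds plus 3 SD, cut at about 19% in these data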;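 also: higher means more PKAc released from R1A so a rise in polarization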
T cell HTS – T cell immune modulation candidate; actives 0.068% (n = 330,000); 2C CD8+ T cell-vesicle binding, flow cytometry; active compounds read low; response (vesicle binding), % at 7 µM;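 active = response, share of CD8 T cells binding vesicles, and their 90th percentile fluorescence all below set limits, cut at about 80% in these data, passing the limit was not always enough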;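 also: values below 100% mean blocked vesicle binding to the CD8+ T cells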
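Material: murine 2C transgenic CD8+ T lymphocytes / Also added: QL9-peptide-loaded Drosophila micro-vesicles bearing Ld, ICAM-1 and B7-1 / Schedule: binding step 1.5 h, 37 °C, antibody labelling 20 min, ice / Signal: flow cytometry, PE anti-B7-1 (FL2) versus Alexa647 anti-CD8 (FL8), PFA-fixed / Evaluation: percent CD8+ FL2 mean versus row control / Benchmarks: naked versus QL9-loaded vesicles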
PfG6PD inh – PfG6PD (Plasmodium falciparum) enzyme inhibition. PfGluPho enzyme, NADPH resazurin-diaphorase fluorescence. inhibition, % at 20 µM. actives 0.78% (n = 350,000);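 active = inhibition reaching at least a set limit at 20 µM in the primary screen, cut at about 59% in these data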
PKA-R2B activ – activates the human PKA-R2B holoenzyme complex; PKA-R2B holoenzyme dissociation, Cy5-IP20 fluorescence polarization; R2B truncated from residue 108, S112A mutant; 0% DMSO only, 100% 113 µM cGMP; actives 0.079% (n = 340,000); AID 504700; P22694+P31323; activation, % at 11.4 µM;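 active = activation above a cutoff set at the mean over all compounds plus 3 SD, cut at about 18% in these data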;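 also: higher means more holoenzyme dissociation and a rise in polarization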
ATG4B conf – ATG4B (human) inhibition, single-dose confirmed. ATG4B protease fluorescent substrate cleavage assay. actives 92% (n = 320). shares compounds with ATG4B inhibitor. inhibition, % at 8.33 µM; in the data active = inhibition above about 39%
PLA2 counter – PLA2 (human) inhibition in ATG4B counter-screen; shares compounds with ATG4B inhibitor; purified PLA2, NBD-C6-HPC fluorescence, 45 min; inhibition, % at 8.33 µM; actives 66% (n = 1,600); AID 588402; in the data active = inhibition above about 50%
Of the large screens only hits and unclear results are named; the others gave an inactive call (follow-up assays come after a bar, where shown).

CCOC(=O)C1=C(c2ccccc2)NC(SCC(=O)Nc2cccc(C)c2)=C(C#N)C1c1ccco1 (stereo not drawn)	ATG4B inhibitor 48.4 | PLA2 counter 55.0
CCN(CC(=O)Nc1ccc(OC)cc1)C(=O)c1ccc2[nH]c3c(c2c1)CC(C)CC3 (stereo not drawn)	none
Cn1c(N)c(C(=O)COC(=O)c2ccccc2C(=O)c2ccc(Cl)c([N+](=O)[O-])c2)c(=O)n(C)c1=O	none
COc1ccc(CCNC(=O)COC(=O)c2cccs2)cc1	none (no result: T cell HTS)
CCN(CC(=O)N1CCCC1)S(=O)(=O)c1cc(C)ccc1OC	none
COc1ccc(OCC(=O)N2CCCC(CO)(CCOc3ccccc3)C2)cc1 (stereo not drawn)	none
O=C(CNC(=O)c1ccc(Br)cc1)NCC(=O)OCC(=O)c1ccc(F)cc1	none
CCCCNC(=O)c1nn2c(C(F)(F)F)cc(-c3ccc(OC)cc3)nc2c1Br	none
Cc1ccc(-n2c(=S)sc3c(=O)n(-c4ccc(F)cc4)c(SCC(=O)O)nc32)cc1C	none
CC1(C)C2CC[C@]3(C)C(CC=C4[C@@H]5C[C@@](C)(CO)[C@@H](O)C[C@]56C[C@@H](OC6=O)[C@]43C)[C@@]2(C)CC[C@@H]1O (stereo partly drawn)	none
CSc1n[nH]c2nc3c(c(=O)n12)C1(CCCCC1)Cc1ccccc1-3	ATG4B inhibitor 42.0 | ATG4B conf 45.9 | PLA2 counter inactive
CC(Nc1cc(N2CCN(C(=O)C(C)(C)C)CC2)ccc1[N+](=O)[O-])c1ccccc1 (stereo not drawn)	none
O=C1CC(c2ccccc2Cl)CC(O)=C1C=Nc1ccccc1 (stereo not drawn)	ATG4B inhibitor 53.1 | PLA2 counter 52.8
CCc1nnc(NS(=O)(=O)c2ccc(N/C=C\C(=O)c3ccc4ccccc4c3)cc2)s1	ATG4B inhibitor 50 | ATG4B conf 59 | PLA2 counter inactive
COc1ccc(CNc2ccc(-c3ccc(OC)cc3)nn2)cc1	none
CC1Cc2ccccc2N1C(=O)COC(=O)c1c2c(nc3ccccc13)CCCCC2 (stereo not drawn)	ATG4B inhibitor 44 | PLA2 counter inactive
Cc1ccc(NC2=C/C(=N/S(=O)(=O)c3cccs3)c3ccccc3C2=O)cc1C	none
CN1CCC2(CC1)N=C(c1ccc(F)cc1)C(=S)N2C(=O)c1ccc(C(C)(C)C)cc1	ATG4B inhibitor 45 | PLA2 counter inactive
COc1cc(OC)c(N(C)C(=O)c2cc3c(s2)-c2ccccc2S(=O)(=O)C3)cc1Cl	none
Cc1cccn2cc(-c3c[nH]c4ccccc34)nc12	none
CCCn1c(N2CCC(Cc3ccccc3)CC2)nc2c1c(=O)[nH]c(=O)n2C	none
CCCc1cc2nnc(SCC(=O)N(C)C3CCCCC3)n2c(N)n1	none
Cc1c(Cl)cccc1NC(=S)NCCC(C)C	ATG4B inhibitor 64 | PLA2 counter 67
O=S(=O)(Nc1nc(-c2sccc2Cl)cs1)c1cc(Cl)ccc1Cl	ATG4B inhibitor 88 | PLA2 counter 77
CCN(C(=O)COC(=O)c1ccccc1Nc1ccccc1)c1c(N)n(Cc2ccccc2)c(=O)[nH]c1=O	none (no result: T cell HTS)
O=C1OC(c2ccccc2)(c2cc(Br)ccc2O)c2ccccc21 (stereo not drawn)	none (no result: T cell HTS)
CC(NS(=O)(=O)c1ccc(CCC(=O)NCc2cccnc2)cc1)c1ccccc1 (stereo not drawn)	ATG4B inhibitor 89.9 | PLA2 counter inactive
NC(=O)c1sc2nc3c(c(-c4ccc(Cl)cc4)c2c1N)CCCC3	ATG4B inhibitor 49 | PLA2 counter 66
COc1ccc(-c2c(C#N)sc(C(N)=O)c2-c2ccc(OC)cc2)cc1	ATG4B inhibitor 82 | PLA2 counter 85
CC1CCCN(C(=O)c2ccc(COc3ccccc3Br)cc2)C1 (stereo not drawn)	ATG4B inhibitor 61.0 | PLA2 counter 68.6
Cc1ccccc1OCCC(=O)NNC(=O)c1ccccc1F	none
COc1ccc(NC(=O)c2ccccn2)cc1	none
Cc1cccc(C)c1N1CCN(S(=O)(=O)c2ccc(F)cc2)CC1	ATG4B inhibitor 51 | PLA2 counter 62
CN(CC(=O)Nc1ccccc1-c1ccccc1)Cc1ccccc1Cl	ATG4B inhibitor 55.3 | PLA2 counter 51.9
CC1CCN(C2=C(NS(=O)(=O)c3ccccc3)C(=O)c3ccccc3C2=O)CC1	ATG4B inhibitor 46 | PLA2 counter 65
O=C(C1=C(Nc2ccccc2)c2ccccc2S(=O)(=O)N1)c1ccccc1	ATG4B inhibitor 73.6 | PLA2 counter 83.2
CCc1ccc(CNC(=O)CCC(=O)N2Cc3cccc(OC)c3Oc3ncccc32)cc1	none
CCN(CC)C(=O)C1=C(C)N(Cc2ccc(C(C)(C)C)cc2)C(=O)C(CC(=O)NCCCN(C)C)C1 (stereo not drawn)	none (no result: HKDC1 inhibitor, ATG4B inhibitor, T cell HTS)
COc1ccc2[nH]c3c(c2c1)CCN1C(=O)C(CC(=O)NC/C=C(\C)CCC=C(C)C)C[C@H](C(=O)N(C(C)C)C(C)C)[C@@]31C (stereo partly drawn)	none (no result: T cell HTS)
O=C(c1ccc(-n2c(SCc3cc(F)ccc3F)nc3ccccc3c2=O)cc1)N1CCOCC1	ATG4B inhibitor 47.0 | ATG4B conf 63.2 | PLA2 counter inactive
CCN1C(=O)[C@H]2[C@@H](c3ccc(C(F)(F)F)cc3)N[C@]3(CCCN(Cc4ccc(C)cc4)C3=O)[C@H]2C1=O	none (no result: HKDC1 inhibitor, ATG4B inhibitor, T cell HTS)
Cc1cccc2nc(-c3cccnc3)c(NCCC(C)C)n12	ATG4B inhibitor 40.5 | PLA2 counter 51.5
CCc1c(C)sc(NC(=O)C2CC(c3c(F)cccc3Cl)=NO2)c1C#N (stereo not drawn)	none
Cc1cc(C)cc(N2C(=O)CN(Cc3ccccc3)C2=S)c1	ATG4B inhibitor 70 | PLA2 counter 75
Cc1cc(OC(=O)c2cccs2)ccc1C(C)C	ATG4B inhibitor 42 | ATG4B conf 49 | PLA2 counter inactive
Cc1c(Cl)cccc1NC(=O)Nc1cc(C(C)(C)C)on1	ATG4B inhibitor 78 | PLA2 counter 84
CC1CCCCC1NC(=O)COC(=O)c1c2c(nc3ccccc13)/C(=C/c1ccco1)CC2 (stereo not drawn)	ATG4B inhibitor 53 | ATG4B conf 75 | PLA2 counter inactive
Cc1c(NC(=O)c2cccc(NC(=O)C(C)Oc3ccccc3)c2)c(=O)n(-c2ccccc2)n1C (stereo not drawn)	none (no result: HKDC1 inhibitor, ATG4B inhibitor, T cell HTS)
CCOc1ccc(C2=CS/C(=C(\C#N)c3nnc4n3CCCCC4)N2CC)cc1	ATG4B inhibitor 48 | ATG4B conf 72 | PLA2 counter inactive
CCOC(=O)c1c(-c2ccccc2)oc2ccc(O)c(CN(C)C)c12	none
CCn1c(=S)sc2c(=O)n(-c3ccccc3)c(=S)[nH]c21	none
